“Also recorded” adds a separate entry of the source. Read-outs that look alike come from different tables or passages of the source.
Experiments:
[1] = tested on: White patients with relapsed or refractory AML; settings: cited from earlier work
[2] = tested on: Japanese patients with acute myeloid leukemia; assay: Best response and remission duration; format: in vivo, human
Method in brief: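 Same patients and dosing: 2-h IV infusion on days 1 and 15 of 28-day cycles, at 350, 400 or 450 mg. Best response (CR, CRi, PR) and remission duration judged by International Working Group and European Leukemia Net criteria. Assessed in peripheral blood and bone marrow, with imaging added for extramedullary disease. Efficacy cut-off 12 March 2015.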

PLK3 = settings: compared with PLK1; cited from earlier work
PLK2 = settings: compared with PLK1; cited from earlier work
PLK1 = settings: cited from earlier work
[3] = tested on: Japanese patients with acute myeloid leukemia; assay: Phase I 3 + 3 dose escalation: dose-limiting toxicities and MTD; format: in vivo, human
Method in brief: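 Open-label 3 + 3 escalation at 350, 400 and 450 mg (highest planned level), by 2-h IV infusion on days 1 and 15 of 28-day cycles; patients hospitalized in cycle 1. DLT: treatment-related CTCAE grade ≥3 non-hematologic AE in cycle 1. Exceptions: untreated nausea/vomiting, treatable grade 3 diarrhea, grade 3 febrile neutropenia or infection, lab abnormalities resolving within 5 days, grade 3 tumor lysis syndrome.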

Plasma pharmacokinetics = format: in vivo, human
[4] = 450 mg, day 29 (cycle 2, day 1)
[5] = human, plasma, intravenous, 350 mg
[6] = human, plasma, intravenous, 400 mg
[7] = human, plasma, intravenous, 450 mg

## CC[C@@H]1C(=O)N(C)c2cnc(Nc3ccc(C(=O)N[C@H]4CC[C@H](N5CCN(CC6CC6)CC5)CC4)cc3OC)nc2N1C(C)C [Volasertib]
[1]; 400 mg
  DLT reported in White patients: mucosal inflammation
[1]; 450 mg
  DLT reported in White patients: pyrexia
[1]; volasertib monotherapy, phase I
  MTD in White patients: 450 mg
[2]; 350 mg (n = 7)
  Best overall response CR, patients: 1 n
  Best overall response PD, patients: 3 n
  Best overall response SD, patients: 3 n
  Patients with CR/CRi: 1 n
[2]; 350 mg (n = 7), listed as volasertib
  Best overall response CR, patients: One of seven patients
[2]; 350 mg, 1 patient with CR/CRi
  Remission duration, median (range): 358 days
[2]; 400 mg (n = 4)
  Best overall response CRi, patients: 2 n
  Best overall response SD, patients: 2 n
  Patients with CR/CRi: 2 n
[2]; 400 mg (n = 4), listed as volasertib
  Best overall response CRi, patients: two of four patients
[2]; 400 mg, 2 patients with CR/CRi
  Remission duration, median (range): 72 (70–74) days
[2]; 450 mg (n = 8)
  Best overall response CR, patients: 2 n
  Best overall response CRi, patients: 1 n
  Best overall response PD, patients: 1 n
  Best overall response PR, patients: 1 n
  Best overall response SD, patients: 3 n
  Patients with CR/CRi: 3 n
[2]; 450 mg, 3 patients with CR/CRi
  Remission duration, median (range): 96 (56–262) days
[2]; Total (N = 19)
  Best overall response CR, patients: 3 n
  Best overall response CR, share of patients: 15.8%
  Best overall response CRi, patients: 3 n
  Best overall response CRi, share of patients: 15.8%
  Best overall response PD, patients: 4 n
  Best overall response PD, share of patients: 21.1%
  Best overall response PR, patients: 1 n
  Best overall response PR, share of patients: 5.3%
  Best overall response SD, patients: 8 n
  Best overall response SD, share of patients: 42.1%
  Patients achieving best response of CR, CRi or PR: 36.8%
  Patients with CR/CRi: 6 n
[2]; Total, 6 patients with CR/CRi
  Remission duration, median (range): 85 (56–358) days
[2]; Total, 6 patients with CR/CRi, listed as volasertib
  Remission duration, median (range): 85 days
[2]; out of 19 treated patients
  Patients achieving best response of CR, CRi or PR: 7 patients
[2]; person, primary refractory M2 de novo AML, complex karyotype, CR after cycle 3
  Duration for which CR was maintained in one patient: 358 days
PLK3
  Inhibition of PLK3: to a lesser extent
PLK2
  Inhibition of PLK2: to a lesser extent
PLK1
  Inhibition of PLK1: selectively inhibit
[3]; 350 mg cohort
  DLT in cycle 1: No DLT were reported
[3]; 400 mg cohort
  DLT in cycle 1: No DLT were reported
[3]; 450 mg cohort 3, 6 evaluable patients
  Patients with DLT in cycle 1: 1
[3]; 450 mg cohort 3, cycle 1
  DLT observed (type): grade 4 abnormal liver function test; also recorded: reversible grade 4 liver function test abnormality
[3]; 450 mg, reduced to 400 mg in cycle 2
  Day on which the patient was considered recovered from the DLT: 38 days
[3]; 450 mg, day 9 of cycle 1, reference 0.3–1.2 mg/dL
  Total bilirubin in the patient with DLT: 1.1 mg/dL
[3]; 450 mg, day 9 of cycle 1, reference 6–30 IU/L
  ALT in the patient with DLT: 116 IU/L
[3]; 450 mg, day 9 of cycle 1, reference 13–33 IU/L
  AST in the patient with DLT: 131 IU/L
[3]; 450 mg, day 11 of cycle 1
  ALT in the patient with DLT: 711 IU/L
  AST in the patient with DLT: 764 IU/L
  Total bilirubin in the patient with DLT: 2.6 mg/dL
[3]; 450 mg, day 16
  ALT in the patient with DLT: 450 IU/L
  AST in the patient with DLT: 156 IU/L
  Total bilirubin in the patient with DLT: 3.8 mg/dL
[3]; [4]
  ALT in the patient with DLT: 38 IU/L
  AST in the patient with DLT: 15 IU/L
  Total bilirubin in the patient with DLT: 1.0 mg/dL
[3]; intravenous 2-h infusion on days 1 and 15 of 28-day cycles
  Maximum tolerated dose (MTD): 450 mg
Plasma pharmacokinetics; 24 h after administration
  Mean plasma concentration relative to maximum plasma concentration: < 10%
Plasma pharmacokinetics; dose range 350–450 mg
  Dose dependence of exposure: increased dose‐proportionally
Plasma pharmacokinetics; human, plasma, intravenous
  Vd: 3540 to 4720 L
  clearance: 606 to 669 mL/min
  half-life: 108 to 130 h
Plasma pharmacokinetics; [5]
  AUC(0-inf): 8720 ng·h/mL
  AUC(0-t): 7810 ng·h/mL
  Cmax: 756 ng/mL
  Tmax: 1.97 h
  clearance: 669 mL/min
  half-life: 117 h
Plasma pharmacokinetics; [6]
  AUC(0-inf): 10400 ng·h/mL
  AUC(0-t): 9340 ng·h/mL
  Cmax: 762 ng/mL
  Tmax: 1.05 h
  clearance: 643 mL/min
  half-life: 130 h
Plasma pharmacokinetics; [7]
  AUC(0-inf): 12400 ng·h/mL
  AUC(0-t): 11400 ng·h/mL
  Cmax: 1060 ng/mL
  Tmax: 1.53 h
  clearance: 606 mL/min
  half-life: 108 h
Plasma pharmacokinetics; plasma, after first infusion of volasertib 350 mg (n = 7)
  AUC0–∞,norm (dose normalized), gMean (gCV%): 24.9 (27.8) ng·h/mL/mg
Plasma pharmacokinetics; plasma, after first infusion of volasertib 400 mg (n = 4)
  AUC0–∞,norm (dose normalized), gMean (gCV%): 25.9 (54.7) ng·h/mL/mg
Plasma pharmacokinetics; plasma, after first infusion of volasertib 450 mg (n = 8)
  AUC0–∞,norm (dose normalized), gMean (gCV%): 27.5 (22.8) ng·h/mL/mg
